Bioassay records deposited in PubChem by several laboratories.
MC4R antag cAMP: human MC4R antagonism in cAMP assay; P32245; MC4R-expressing cells, MTII-stimulated cAMP, LANCE TR-FRET; inhibition, % at 6.5 µM; 360,000 compounds, 0.48% hits; AID 540295;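 active = inhibition above its plate's cutoff, the mean of tested wells on that plate plus 3 SD, cut at about 29% in these data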;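 also: 0% = Melanotan II alone and 100% = Melanotan II plus saturating MCL0020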
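Material: U2OS-MC4R stable cell line | Reagent: Melanotan II challenge after compound preincubation | Doses: One concentration, 6.5 µM nominal | Incubation: 30-min compound preincubation, 1-h Melanotan II challenge, 1-h detection, room temperature | Signal: TR-FRET cAMP assay | Replicates: One well per compound, no replicates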
sPLA2-III inh: Inhibits HGIII-sPLA2 liposome hydrolysis, primary screen; inhibition, % at 12.2 µM; QFRET BODIPY PC-A2 liposome hydrolysis, fluorescence; 370,000 compounds, 0.56% hits;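 active = inhibition above mean plus 3 SD of compounds lying within the high and low control bounds, cut at about 19% in these data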;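 also: 0% = median of test compound wells and 100% = no enzyme DMSO wells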
NTR1 agonist: NTR1 (human) agonism; P30989; NTR1-U2OS beta-arrestin-GFP spot imaging, agonist mode; activation, % at 20 µM; 330,000 compounds, 0.17% hits; AID 493036;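 active = activation at or above 40% of the spot to cytoplasm intensity ratio, with at least 20 cells analyzed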;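 also: 0% = DMSO without peptide and 100% = 100 nM NTR1 peptide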
Target sequence (P30989 whole entry, looked up): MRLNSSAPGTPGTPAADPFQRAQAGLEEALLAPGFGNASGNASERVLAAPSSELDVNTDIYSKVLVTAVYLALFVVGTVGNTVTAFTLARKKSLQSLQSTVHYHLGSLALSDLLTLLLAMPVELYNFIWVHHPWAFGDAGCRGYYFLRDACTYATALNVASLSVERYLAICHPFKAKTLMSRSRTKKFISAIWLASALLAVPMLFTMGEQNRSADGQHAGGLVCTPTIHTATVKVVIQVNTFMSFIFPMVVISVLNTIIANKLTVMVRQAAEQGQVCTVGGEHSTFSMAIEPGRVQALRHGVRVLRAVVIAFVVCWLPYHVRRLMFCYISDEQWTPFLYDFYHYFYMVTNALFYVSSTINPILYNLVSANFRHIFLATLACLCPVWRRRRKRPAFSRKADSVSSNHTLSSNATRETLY
Bfl-1 A1 inh: inhibitors of the anti-apoptotic protein A1, read as caspase activation | 330,000 compounds, 0.066% hits | MEF A1-2A-BIM cells, Caspase-Glo 3/7 luminescence, 3 h; percent of clofoctol response, vehicle zero | caspase activation, % (concentration not given with the values);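 active = over half of replicate activation scores above 10%, or exactly half above 10 with the replicate mean above 10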
MC4R ag barr: activates human MC4R beta-arrestin recruitment; P32245; U2OS MC4R beta-arrestin complementation, luminescence; percent of melanotan II response, DMSO zero; activation, % at 8.9 µM; 360,000 compounds, 0.98% hits; AID 540308;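 active = activation above a per-plate cutoff, the mean activation of sample wells on that plate plus 3 SD, cut at about 8% in these data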
Exocytosis inh: blocks lytic granule exocytosis; TALL-104 LAMP-1 surface exposure, flow cytometry; cells stimulated with thapsigargin and PMA; inhibition, % at 10 µM; 360,000 compounds, 0.66% hits; AID 651702;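 active = inhibition above about 55%, limit read from the data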
U2OS cAMP counter: U2OS forskolin cAMP inhibition counter-screen; AID 602193; shares compounds with MC4R antag cAMP; parental U2OS, LANCE TR-FRET; inhibition, % at 6.5 µM; 1,600 compounds, 26% hits;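 active = mean inhibition over triplicates above the low-control well mean plus 3 SD, set per campaign, cut at about 13% in these data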;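 also: signal is single emission at 671 nm which falls as cellular cAMP rises; 0% = forskolin-stimulated wells and 100% = buffer without forskolin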
MC4R cAMP antag: human MC4R cAMP antagonism confirmation; MC4R-expressing cells, MTII-stimulated cAMP, TR-FRET; 1,600 compounds, 27% hits; shares compounds with MC4R antag cAMP; AID 602195; inhibition, % at 6.5 µM; in the data active = inhibition above about 29%;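 also: 0% = agonist stimulated wells alone and 100% = agonist stimulated wells plus saturating reference antagonist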
Active calls of the source: *; . = not tested or not shown. This is a sample that favours compounds with a hit; in the whole collection about 2.5% have one here.

SMILES	MC4R antag cAMP	sPLA2-III inh	NTR1 agonist	Bfl-1 A1 inh	MC4R ag barr	Exocytosis inh	U2OS cAMP counter	MC4R cAMP antag
COC(=O)COc1ccc2cc(-c3ccccc3)c(=O)oc2c1	40*	1	2	-10	-1	-1	24*	56*
Cn1c(=O)[nH]c(=O)c2c1nc(Br)n2CC(O)COc1ccc(Cl)cc1 (stereo not given)	31*	-5	4	0	2	-2	-4	-2
Cc1c(C(=O)NCc2ccc(F)cc2)oc2ccc(S(=O)(=O)N3CCOCC3)cc12	32*	-15	-1	1	2	-9	-1	-1
COC(=O)c1sccc1NC(=O)c1ccc(C)s1	9	-1	3	-1	-1	-2	.	.
O=C(C1CCCN1S(=O)(=O)c1ccc(Cl)s1)N1CCc2ccccc2C1 (stereo not given)	.	0	.	.	.	.	.	.
COc1ccc(N2CCN(c3n[nH]c(N)n3)CC2)cc1	35*	2	0	0	-2	-1	0	10
O=C(CN1CCC(NC(=O)Nc2ccc(Cl)cc2)CC1)Nc1ccc2c(c1)OCCO2	.	-3	.	.	.	.	.	.
C=C(C)COc1ccc(-c2ncncc2-c2ccc(Br)cc2)c(O)c1	-3	-43	11	-1	-1	16	.	.
COc1cccc(CNC(=O)COC(=O)CCS(=O)(=O)c2ccc(C)cc2)c1	30*	0	-1	.	-2	-8	0	10
CC(=O)c1sc(NC(=O)c2cccc(N3C(=O)CCC3=O)c2)nc1-c1ccccc1	68*	-3	-1	0	-2	15	10	1
C[C@H](O)[C@@H]1CN2CCc3c([nH]c4cccc(-c5ccccc5)c34)[C@@H]2C[C@@H]1N(C)CC1CCCCC1	.	1	.	.	.	.	.	.
CC(C)CNC(=O)OCc1cn(Cc2cccc(C(F)(F)F)c2)nn1	.	2	.	.	.	.	.	.
COc1cc([N+](=O)[O-])cc(/C=N/NC(=O)Cn2nccc2C)c1O	29*	4	0	-2	-2	4	-6	-14
Cc1nc(Cl)nc(N(C)c2ccccc2)c1[N+](=O)[O-]	36*	2	4	-1	-4	-8	22*	6
C/C(=N\Nc1ncc(Cl)cc1Cl)c1ccc(OC(F)F)cc1	1	4	5	1	-2	-2	.	.
CSCCC(NC(=O)c1cccc(C)c1)C(=O)OCN1C(=O)c2ccccc2C1=O (stereo not given)	30*	-4	0	1	-2	19	10	41*
CCCCCCCCCCCCCCCCn1cc[n+](CC(C)=O)c1	29*	.	.	.	16*	23	3	33*
CCCOc1ccc(/C(O)=C2\C(=O)C(=O)N(c3ccccn3)C2c2ccccc2F)cc1C (stereo not given)	42*	-14	2	0	3	-3	33*	20
Cc1nn(-c2ccccc2)c(C)c1C(=O)OCc1ccc(C#N)cc1	4	-9	1	1	0	-18	.	.
O=C(NC(=S)NCCCN1CCOCC1)c1ccco1	29*	5	0	0	1	-4	2	-15
CC(=O)Nc1ccc(S(=O)(=O)N2CCN=C2SCc2ccc(F)cc2)cc1	0	-17	-1	-1	-2	2	.	.
COc1ccc(C(NC(=O)c2c(F)c(F)c(F)c(F)c2F)c2ccccc2)cc1 (stereo not given)	72*	0	2	1	0	4	57*	88*
C[C@H]1[C@@H](NC(=O)/C=C/c2ccccc2)CC[C@@]23CCCN2C(=O)CCC[C@@H]13	.	-5	.	.	.	.	.	.
O=C(CSCc1ccccc1Cl)Nc1ccc(C(=O)O)cc1	1	3	1	-4	1	8	.	.
CC(C)[C@H](CN1CCC[C@H]1CN1C(N)=NC[C@@H]1Cc1ccccc1)N1C[C@@H](Cc2ccccc2)N(CCc2ccc(Cl)c(Cl)c2)C1=N	31*	.	-1	-1	1	-3	-6	43*
SMILES	MC4R antag cAMP	sPLA2-III inh	NTR1 agonist	Bfl-1 A1 inh	MC4R ag barr	Exocytosis inh	U2OS cAMP counter	MC4R cAMP antag
O=C(CCCCCN1C(=O)c2cccc([N+](=O)[O-])c2C1=O)Nc1ccccc1F	10	-2	0	1	0	0	.	.
CCOC(=O)Nc1ccc2c(c1)N(C(=O)CCN(CC)CC)c1ccccc1CC2	19	7	0	1	0	20	.	.
O=C(NC1CCc2ccccc21)c1cc(-c2ccc(Cl)cc2)nc2ccccc12 (stereo not given)	.	8	.	.	.	.	.	.
CS(=O)(=O)c1nc(-c2ccc(Br)cc2)cc(-c2ccccc2)c1C#N	43*	0	15	-1	4	33	25*	65*
COc1ccc([C@H]2N[C@]3(CCCN(Cc4ccc(Br)cc4)C3=O)[C@H]3C(=O)N(Cc4ccccc4)C(=O)[C@@H]23)cc1	-1	-11	.	.	-2	5	.	.
CCN(CC)Cc1c(C(=O)N/N=C/c2ccc(OCc3ccccc3C)cc2)nnn1-c1nonc1N	6	-7	2	-1	-2	5	.	.
COc1ccc(C(=O)CSc2nc3ccccc3n2CC(=O)c2ccccc2)cc1	10	-52	2	0	-2	-3	.	.
NC(=S)NN=Cc1nccc2ccccc12	-11	1	.	.	0	21	.	.
CN(C)NC(=O)c1ccsc1NC(=O)c1ccc(S(=O)(=O)N(C)C)cc1	5	10	3	2	-1	-4	.	.
O=[N+]([O-])c1cc(-c2csc(NCCc3nc4cc(Cl)c(Cl)cc4n3CCCO)n2)ccc1Cl	33*	-4	2	1	-2	20	16*	20
O=[N+]([O-])c1cc(S(=O)(=O)NCCN2CCOCC2)ccc1Cl	29*	3	0	0	0	-9	5	17
OCCC1CN(Cc2ccccn2)CCN1C1CCCC1 (stereo not given)	37*	1	0	0	0	4	21*	9
CS(=O)(=O)c1ccc(C(=O)OCC(=O)NCc2cccs2)cc1[N+](=O)[O-]	47*	15	39	1	-2	1	22*	18
CCOC(=O)CCC(NC(=O)c1ccccc1C(=O)NC(CCC(=O)OCC)C(=O)OCC)C(=O)OCC (stereo not given)	29*	4	0	0	0	3	6	3
